Published values of several laboratories.
Lines come from different studies, so protocols differ.
Target: Serine/threonine-protein kinase NLK (NLK, Homo sapiens, UniProt Q9UBE8)
Residues used in one study (Q9UBE8 1-527): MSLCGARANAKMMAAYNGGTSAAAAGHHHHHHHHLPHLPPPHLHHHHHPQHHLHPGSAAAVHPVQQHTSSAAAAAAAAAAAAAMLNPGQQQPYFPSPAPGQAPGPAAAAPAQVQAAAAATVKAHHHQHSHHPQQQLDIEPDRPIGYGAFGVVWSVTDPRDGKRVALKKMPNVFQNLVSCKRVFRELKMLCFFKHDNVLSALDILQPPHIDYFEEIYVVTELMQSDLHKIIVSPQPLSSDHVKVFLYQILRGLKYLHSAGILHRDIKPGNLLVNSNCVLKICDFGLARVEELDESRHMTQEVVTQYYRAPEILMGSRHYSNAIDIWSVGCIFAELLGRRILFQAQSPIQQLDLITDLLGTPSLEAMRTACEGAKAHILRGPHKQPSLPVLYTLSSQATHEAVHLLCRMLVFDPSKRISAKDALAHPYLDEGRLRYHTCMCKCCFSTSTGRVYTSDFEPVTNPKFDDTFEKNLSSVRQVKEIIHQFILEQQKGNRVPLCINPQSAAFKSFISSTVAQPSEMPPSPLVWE

Compound	test	conditions	remaining binding [%]
COc1ccnn2ncc(-c3ccnc(N(C)C)n3)c12	binding	1 µM	87
FC(F)(F)Oc1cccc(-c2cnc3ccc(-c4ccncc4)nn23)c1	cell-free assay, competition with immobilised ligand	5 µM	85
CN(c1nccc(-c2cnn3ncccc23)n1)C1CC1	binding	1 µM	77
CCN1CCN(Cc2ccc(C(=O)Nc3ccc(C)c(Oc4ccc5c(c4)CC(=O)N5)c3)cc2C(F)(F)F)CC1	binding, competition with immobilised ligand	1 µM	79
O=C(Nc1c[nH]nc1C(=O)NC1CCNCC1)c1cc(F)cc(F)c1	binding, competition with immobilised ligand	1 µM	90
O=C(c1ccc(Nc2nccc(-c3cc4ccccc4s3)n2)cc1)N1CCC(N2CCCC2)CC1	binding, competition with immobilised ligand	1 µM	93
Cc1c(C(=O)O)cc(-c2ccc(C3CCNCC3)cc2)c2ccc(-c3ccc(C(F)(F)F)cc3)cc12	binding, competition with immobilised ligand	1 µM	100
C[C@H]1CCN(c2nccc(-c3cnn4ncccc34)n2)C1	binding	1 µM	100
O=C(Nc1ccc(Oc2ccc(F)cc2)cc1)N1CCc2ncccc2[C@H]1c1ccc(F)cc1	cell-free assay, competition with immobilised ligand	1 µM	87
CN(CCCC(F)(F)F)c1nccc(-c2cnn3ncccc23)n1	binding	1 µM	66
O=C(NCCCN1CCOCC1)c1ccc(Nc2ncc(Cl)c(-c3ccc(Cl)s3)n2)cc1	binding, competition with immobilised ligand	1 µM	100
C[C@@H]1CN(c2cc(-c3nn(C)c4ccc(OC5(C)CC5)cc34)ncn2)C[C@H](C)O1	cell-free assay, competition with immobilised ligand	1 µM	96
c1cncc(-c2cccc(Nc3nccc(NC4CCCCC4)n3)c2)c1	binding, competition with immobilised ligand	10 µM	67
C=CC(=O)N1CCC(C(=O)NCC(=O)N2CCN(c3nc(-c4cnc(N)nc4C(F)F)nc(N4CCOCC4)n3)CC2)CC1	binding, competition with immobilised ligand	1 µM	94
COc1cnc(Nc2cccc(S(N)(=O)=O)c2)nc1N1CCN(c2ccccc2)CC1	binding, competition with immobilised ligand	1 µM	96
O=C(c1ccc(Nc2ncc(Cl)c(-c3ccc(Cl)s3)n2)cc1)N1CCC(N2CCCC2)CC1	binding, competition with immobilised ligand	1 µM	98
O=C(NCc1ncc(C(F)(F)F)cc1Cl)c1ccc2c(c1)C1(CCS(=O)(=O)CC1)[C@@H](C1CC1)N2S(=O)(=O)c1ccc(F)cc1	cell-free assay, competition with immobilised ligand	1 µM	89
COc1cnc(Nc2cccc(S(N)(=O)=O)c2)nc1N1CCN(c2ccccc2)C(=O)C1	binding, competition with immobilised ligand	1 µM	100
O=C(O)[C@@H]1[C@@H](Cn2nnc3ccccc3c2=O)CC[C@H]1C(=O)c1ccc(OCCC2CCOCC2)cc1	cell-free assay, competition with immobilised ligand	1 µM	86
CN(C)c1nccc(-c2cnc3ncccn23)n1	binding	1 µM	74
CS(=O)(=O)NCC[C@H](NC(=O)c1cncc2c1cnn2-c1ccc(F)cc1)c1ccnc(S(C)(=O)=O)c1	cell-free assay, competition with immobilised ligand	1 µM	100
N[C@H]1CCN(c2nccc(-c3cnn4ncccc34)n2)C1	binding	1 µM	76
